# Key:
# A549 [1] = test: Growth inhibition of A549 cells by SRB assay; format: functional, cell-based; conditions: Homo sapiens
# In short: (§1)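 Cells seeded at 5000/well and exposed to a range of drug concentrations for 72 h at 37 °C, 5% CO2, then read by SRB. A2780 and its dCK-deficient variant AG6000 were grown in DMEM; A549, H292 and H460 in RPMI; both media had 10% FCS and 20 mM HEPES. OD was read at 540 or 492 nm. Relative growth = (ODtreated − ODzero)/(ODcontrol − ODzero) × 100%, with ODzero taken at drug addition.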
# [2] = Growth inhibition of H292 cells by SRB assay; format: functional, cell-based; conditions: Homo sapiens, NCI-H292; in short: as §1
# NCI-H460 [3] = test: Growth inhibition of H460 cells by SRB assay; format: functional, cell-based; conditions: Homo sapiens; in short: as §1
# SW1573 [4] = test: Growth inhibition of SW1573 cells by SRB assay; format: functional, cell-based; conditions: Homo sapiens
# In short: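 SW1573 NSCLC cells grown in DMEM with 10% FCS and 20 mM HEPES at 37 °C, 5% CO2. Seeded at 5000 cells/well and exposed to a range of drug concentrations for 72 h, then SRB assay. OD read at 540 or 492 nm. Relative growth = (ODtreated − ODzero)/(ODcontrol − ODzero) × 100%, with ODzero taken at drug addition.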
# A2780 [5] = test: Growth inhibition of A2780 cells by SRB assay; format: functional, cell-based; conditions: Homo sapiens; in short: as §1
# [6] = Growth inhibition of AG6000 cells by SRB assay; format: functional, cell-based; conditions: Homo sapiens; in short: as §1
# A549 [7] = test: Growth inhibition of A549 cells by SRB assay in presence of dipyridamole; format: functional, cell-based; conditions: Homo sapiens
# In short: (§2)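 SRB growth assay run with the nucleoside transport inhibitor dipyridamole at 1 µM final. Cells were seeded at 5000/well and exposed to a range of drug concentrations for 72 h at 37 °C, 5% CO2. Media: DMEM for A2780 and the dCK-deficient AG6000; RPMI for A549, H292 and H460; each with 10% FCS and 20 mM HEPES. Relative growth was calculated against ODzero and untreated controls.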
# [8] = Growth inhibition of H292 cells by SRB assay in presence of dipyridamole; format: functional, cell-based; conditions: Homo sapiens, NCI-H292; in short: as §2
# NCI-H460 [9] = test: Growth inhibition of H460 cells by SRB assay in presence of dipyridamole; format: functional, cell-based; conditions: Homo sapiens; in short: as §2
# SW1573 [10] = test: Growth inhibition of SW1573 cells by SRB assay in presence of dipyridamole; format: functional, cell-based; conditions: Homo sapiens
# In short: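 SW1573 cells cultured in DMEM, 10% FCS, 20 mM HEPES, 37 °C, 5% CO2. Plated at 5000 cells/well and given graded drug concentrations with the nucleoside transport inhibitor dipyridamole at 1 µM final, for 72 h. SRB read-out at OD 540 or 492 nm. Growth is expressed relative to time-zero and untreated wells.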
# A2780 [11] = test: Growth inhibition of A2780 cells by SRB assay in presence of dipyridamole; format: functional, cell-based; conditions: Homo sapiens; in short: as §2
# [12] = Growth inhibition of AG6000 cells by SRB assay in presence of dipyridamole; format: functional, cell-based; conditions: Homo sapiens; in short: as §2
# CCRF-CEM [13] = test: Growth inhibition of CEM cells by MTT assay; conditions: Homo sapiens
# CCRF-CEM [14] = test: Growth inhibition of dCK deficient CEM cells by MTT assay; conditions: Homo sapiens
# CCRF-CEM [15] = test: Growth inhibition of CEM cells by MTT assay in presence of dipyridamole; conditions: Homo sapiens
# CCRF-CEM [16] = test: Growth inhibition of dCK deficient CEM cells by MTT assay in presence of dipyridamole; conditions: Homo sapiens
structure (smiles),measurement,setting,value
Nc1ccn([C@@H]2O[C@H](CO)[C@@H](O)C2(F)F)c(=O)n1 [GEMCITABINE],IC50,A549 [1],14 nM
same,IC50,[2],13 nM
same,IC50,NCI-H460 [3],10 nM
same,IC50,SW1573 [4],16 nM
same,IC50,A2780 [5],1.5 nM
same,IC50,[6],20000 nM
same,IC50,A549 [7],225 nM
same,IC50,[8],210 nM
same,IC50,NCI-H460 [9],103 nM
same,IC50,SW1573 [10],275 nM
same,IC50,A2780 [11],15 nM
same,IC50,[12],20000 nM
same,IC50,CCRF-CEM [13],130 nM
same,IC50,CCRF-CEM [14],50000 nM
same,IC50,CCRF-CEM [15],1000 nM
same,IC50,CCRF-CEM [16],100000 nM
